In ChEMBL document CHEMBL1148598, “Rational design and enantioselective synthesis of (1R,4S,5R,6S)-3-azabicyclo[3.3.0]octane-4,6-dicarboxylic acid - a novel inhibitor at human glutamate transporter subtypes 1, 2, and 3” (J Med Chem, 2006):

What was measured:
[1] = biological target: Excitatory amino acid transporter 2 (Homo sapiens, UniProt P43004); test: Activity against human EAAT2 transfected in HEK293 cells; assay type: cell-based
How it was run: (§1)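 HEK293 lines stably expressing the human transporter were grown on poly-D-lysine plates in DMEM with 10% dialyzed FBS, pen/strep and 1 mg/mL G-418. After 16-24 h, cells were put in Krebs buffer (pH 7.4) containing inhibitor and loaded with FMP dye for 30 min at 37 °C. Plates were read at 30 °C (ex 530/em 560 nm) up to 1 min after adding 30 µM Glu. Runs were in triplicate, ≥3 times. IC50 was converted to Ki by Cheng-Prusoff.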

Glutamate NMDA receptor = test: Displacement of [3H]CGP-39653 from NMDA preferring iGlu receptor in rat brain; assay type: tissue-based
[2] = biological target: T1, Excitatory amino acid transporter 3 (Homo sapiens, UniProt P43005); test: Activity against human EAAT3 transfected in HEK293 cells; assay type: cell-based; how it was run: as §1
T1 sequence (P43005 whole entry): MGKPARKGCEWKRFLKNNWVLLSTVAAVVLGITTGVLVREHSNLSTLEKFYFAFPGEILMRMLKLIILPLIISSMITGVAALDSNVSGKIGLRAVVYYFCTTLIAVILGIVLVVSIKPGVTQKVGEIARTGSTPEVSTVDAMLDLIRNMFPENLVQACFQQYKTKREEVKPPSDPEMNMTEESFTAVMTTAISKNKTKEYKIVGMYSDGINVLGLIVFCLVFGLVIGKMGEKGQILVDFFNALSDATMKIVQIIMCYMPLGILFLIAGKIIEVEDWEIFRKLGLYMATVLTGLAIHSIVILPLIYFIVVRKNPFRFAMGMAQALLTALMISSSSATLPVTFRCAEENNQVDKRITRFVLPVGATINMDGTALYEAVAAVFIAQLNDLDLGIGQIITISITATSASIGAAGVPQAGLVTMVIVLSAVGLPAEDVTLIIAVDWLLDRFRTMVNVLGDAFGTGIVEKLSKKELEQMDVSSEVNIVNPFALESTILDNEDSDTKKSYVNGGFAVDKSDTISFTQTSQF

[3] = biological target: Excitatory amino acid transporter 1 (Homo sapiens, UniProt P43003); test: Activity against human EAAT1 transfected in HEK293 cells; assay type: cell-based; how it was run: as §1
Excitatory amino acid transporter 1, sequence (P43003 whole entry): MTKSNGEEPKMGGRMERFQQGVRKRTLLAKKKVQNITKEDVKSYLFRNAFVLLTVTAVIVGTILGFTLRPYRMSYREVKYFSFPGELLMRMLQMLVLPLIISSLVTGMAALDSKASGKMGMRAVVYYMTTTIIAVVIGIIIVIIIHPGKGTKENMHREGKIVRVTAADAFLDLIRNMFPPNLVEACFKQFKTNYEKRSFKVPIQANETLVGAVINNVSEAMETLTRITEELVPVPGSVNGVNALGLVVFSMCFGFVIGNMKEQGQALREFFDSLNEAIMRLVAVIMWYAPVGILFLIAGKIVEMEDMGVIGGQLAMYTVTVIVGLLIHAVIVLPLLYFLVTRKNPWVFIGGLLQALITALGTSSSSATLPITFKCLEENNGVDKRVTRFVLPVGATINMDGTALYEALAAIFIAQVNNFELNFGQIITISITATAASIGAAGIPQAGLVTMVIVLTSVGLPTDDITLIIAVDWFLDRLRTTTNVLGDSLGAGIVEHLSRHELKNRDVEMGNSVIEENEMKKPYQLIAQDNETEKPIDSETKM

[4] = biological target: Glutamate receptor ionotropic, kainate; test: Displacement of [3H]KAIN from kainate receptor in rat brain; assay type: tissue-based
How it was run: (§2)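 Radioligand binding used rat brain membranes prepared by the Ransom and Stec method. Ligands were 5 nM [³H]AMPA for AMPA sites, 5 nM [³H]KAIN for kainate sites and 2 nM [³H]CGP 39653 for NMDA sites, and the value is reported as IC50.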

[5] = biological target: Metabotropic glutamate receptor 2 (Homo sapiens, UniProt Q14416); test: Activity against mGluR2
Metabotropic glutamate receptor 2, sequence (Q14416 whole entry): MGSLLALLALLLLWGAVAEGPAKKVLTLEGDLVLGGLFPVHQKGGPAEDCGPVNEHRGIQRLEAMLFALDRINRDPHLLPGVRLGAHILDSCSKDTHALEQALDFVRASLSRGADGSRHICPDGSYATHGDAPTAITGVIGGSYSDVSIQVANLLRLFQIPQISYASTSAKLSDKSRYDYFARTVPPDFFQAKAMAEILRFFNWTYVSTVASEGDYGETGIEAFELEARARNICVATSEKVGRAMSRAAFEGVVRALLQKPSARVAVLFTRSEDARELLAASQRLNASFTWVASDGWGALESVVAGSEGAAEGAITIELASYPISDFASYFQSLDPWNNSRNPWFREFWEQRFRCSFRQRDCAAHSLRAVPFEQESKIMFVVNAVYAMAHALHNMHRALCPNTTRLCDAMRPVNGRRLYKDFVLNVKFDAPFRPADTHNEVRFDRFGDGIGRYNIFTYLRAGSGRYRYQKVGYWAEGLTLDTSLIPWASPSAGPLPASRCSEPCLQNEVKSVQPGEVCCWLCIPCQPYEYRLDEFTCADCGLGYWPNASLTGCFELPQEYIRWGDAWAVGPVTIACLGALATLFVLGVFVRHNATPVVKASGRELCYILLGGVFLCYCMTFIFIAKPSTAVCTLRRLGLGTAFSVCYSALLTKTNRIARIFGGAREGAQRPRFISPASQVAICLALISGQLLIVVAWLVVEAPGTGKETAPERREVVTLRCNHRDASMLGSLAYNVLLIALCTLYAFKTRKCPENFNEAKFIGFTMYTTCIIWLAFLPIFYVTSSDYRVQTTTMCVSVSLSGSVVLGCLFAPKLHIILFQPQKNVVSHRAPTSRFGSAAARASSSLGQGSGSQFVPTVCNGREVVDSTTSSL

[6] = biological target: Metabotropic glutamate receptor 1 (Homo sapiens, UniProt Q13255); test: Activity against mGluR1
Metabotropic glutamate receptor 1, sequence (Q13255 whole entry): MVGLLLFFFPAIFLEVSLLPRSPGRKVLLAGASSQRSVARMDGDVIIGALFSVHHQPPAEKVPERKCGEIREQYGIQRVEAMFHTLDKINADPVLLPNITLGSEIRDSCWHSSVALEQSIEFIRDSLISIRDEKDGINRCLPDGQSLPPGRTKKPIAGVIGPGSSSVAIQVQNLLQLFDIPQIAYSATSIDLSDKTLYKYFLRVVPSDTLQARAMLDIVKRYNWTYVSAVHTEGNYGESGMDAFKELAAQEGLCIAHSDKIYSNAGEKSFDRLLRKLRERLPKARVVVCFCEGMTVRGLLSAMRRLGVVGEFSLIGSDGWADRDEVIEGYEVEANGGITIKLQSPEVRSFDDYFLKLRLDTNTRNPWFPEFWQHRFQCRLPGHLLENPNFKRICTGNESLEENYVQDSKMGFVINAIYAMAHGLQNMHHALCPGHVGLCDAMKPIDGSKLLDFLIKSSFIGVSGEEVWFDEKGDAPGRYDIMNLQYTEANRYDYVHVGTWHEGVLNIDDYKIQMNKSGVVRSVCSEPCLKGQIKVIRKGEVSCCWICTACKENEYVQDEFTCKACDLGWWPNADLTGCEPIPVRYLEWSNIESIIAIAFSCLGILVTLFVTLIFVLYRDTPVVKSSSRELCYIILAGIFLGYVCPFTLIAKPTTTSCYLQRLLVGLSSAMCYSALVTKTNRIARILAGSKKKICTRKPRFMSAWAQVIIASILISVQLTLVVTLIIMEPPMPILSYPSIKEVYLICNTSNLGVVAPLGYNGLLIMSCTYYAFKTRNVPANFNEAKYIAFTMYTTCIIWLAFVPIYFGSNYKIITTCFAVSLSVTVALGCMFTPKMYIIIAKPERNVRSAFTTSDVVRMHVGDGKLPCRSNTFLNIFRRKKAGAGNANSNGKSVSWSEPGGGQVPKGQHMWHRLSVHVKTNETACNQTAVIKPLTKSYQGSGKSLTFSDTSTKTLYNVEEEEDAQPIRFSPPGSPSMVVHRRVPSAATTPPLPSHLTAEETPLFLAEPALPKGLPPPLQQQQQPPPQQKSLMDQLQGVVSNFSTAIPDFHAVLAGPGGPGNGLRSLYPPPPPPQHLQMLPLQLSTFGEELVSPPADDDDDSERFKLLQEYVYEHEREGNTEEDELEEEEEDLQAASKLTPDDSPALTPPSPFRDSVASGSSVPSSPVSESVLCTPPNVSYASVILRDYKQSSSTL

[7] = biological target: Glutamate receptor ionotropic, AMPA (Rattus norvegicus, UniProt P19490+P19491+P19492+P19493); test: Displacement of [3H]AMPA from AMPA receptor in rat brain; assay type: tissue-based; how it was run: as §2

Excitatory amino acid transporter 2, sequence (P43004 whole entry): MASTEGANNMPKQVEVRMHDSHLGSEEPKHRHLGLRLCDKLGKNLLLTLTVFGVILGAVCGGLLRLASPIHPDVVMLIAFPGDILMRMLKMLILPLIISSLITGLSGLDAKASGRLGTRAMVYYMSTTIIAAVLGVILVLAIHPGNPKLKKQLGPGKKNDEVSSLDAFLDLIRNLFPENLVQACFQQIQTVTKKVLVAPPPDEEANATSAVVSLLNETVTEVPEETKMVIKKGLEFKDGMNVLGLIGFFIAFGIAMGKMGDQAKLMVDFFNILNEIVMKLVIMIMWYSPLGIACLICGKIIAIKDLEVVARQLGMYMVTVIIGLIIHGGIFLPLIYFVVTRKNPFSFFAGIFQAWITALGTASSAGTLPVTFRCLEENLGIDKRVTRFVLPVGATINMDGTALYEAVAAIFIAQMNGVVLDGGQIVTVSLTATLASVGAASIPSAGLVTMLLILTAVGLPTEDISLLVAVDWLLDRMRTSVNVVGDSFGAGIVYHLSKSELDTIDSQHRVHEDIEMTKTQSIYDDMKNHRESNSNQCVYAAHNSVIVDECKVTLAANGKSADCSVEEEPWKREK

| SMILES | Ki [1] | Ki (Glutamate NMDA receptor) | Ki [2] | Ki [3] | IC50 [4] | EC50 [5] | EC50 [6] | IC50 [7] |
| --- | --- | --- | --- | --- | --- | --- | --- | --- |
| O=C(O)[C@H]1CC[C@H]2CN[C@H](C(=O)O)[C@H]21 | 52 µM | 2.9 µM | 46 µM | 127 µM | 14 µM | 1000 µM | > 1000 µM | > 100 µM |
| O=C(O)[C@H]1CC2CC1[C@@H](C(=O)O)N2 (stereo partly specified) | > 400 µM |  | > 400 µM | > 400 µM |  |  |  |  |
